# In the RNAGym collection of RNA variant scans (doi:10.1126/science.aae0568):
# This sample holds only a part of the variants without activity.
# B1: tRNA (parent)
# chain: GUUCCGUUGGCGUAAUGGUAACGCGUCUCCCUCCUAAGGAGAAGACUGCGGGUUCGAGUCCCGUACGGAACG
# Variants of: B1
# Test: yeast fitness relative to wild type (ratio to wild type); higher = fitter; tRNA-Arg(CCU), competitive growth, 37 C, YPD
# In short: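 Amplicons of the tRNA-Arg(CCU) gene were sequenced, 100-nucleotide paired-end, from the start population and from each end population of a pooled yeast competition. The competition, in six parallel replicates, lasted 24 hours in YPD at 37°C. Fitness relative to wild type was calculated from changes in genotype frequencies. Genotypes had to have ≥ 100 starting reads, and estimates < 0.5 were set to 0.5.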
row,Variant,yeast fitness
1,GUUCCGUUCGCGUAAUGGUAACGUGUCUCGCUCCUAAGGAGAAGACUGCGGAUUCGAGUCUCGUACGGAACG,≤ 0.5
2,GUUCCGUUCGCGUAAUGGUAACGUGGCUCCCUCCUAAGGAGAAGACUGCGGGUUCGAGUCCCGUACGGAACG,0.51
3,GUUCCGUUCGCGUAAUGGUAACGUGGCUCCCUCCUAAGGAGAAGACUGCGGGUUCGAGUCGCGUACGGAACG,0.504
4,GUUCCGUUCGCGUAAUGGUAACGUGGCUCCCUCCUAAGGAGAAGACUGCGGGUUCGAGUCCUGUACGGAACG,≤ 0.5
5,GUUCCGUUCGCGUAAUGGUAACGUGGCUCCCUCCUAAGGAGAAGACUGCGGGUUCGAGUCCCGUACGUAACG,≤ 0.5
6,GUUCCGUUCGCGUAAUGGUAACGCGUAUCUCUGCUAAGGAGAAGACUGCGGGUUCGAGUCCCGUACGGAACG,≤ 0.5
7,GUUCCGUUCGCGUAAUGGUAACGCGUAGCCCUCCUAAGGAGAAGACUGCGGGUUCGAGUCCCGUACGGAACG,≤ 0.5
8,GUUCCGUUCGCGUAAUGGUAACGCGUGUGCCUCCUCAGGAGAAGACUGCGGGUUCGAGUCCCGUACGGAACG,≤ 0.5
9,GUUCCGUUCGCGUAAUGGUAACGCGUGUGCCUCCUCAGGAGAAGACUGCGGGUUCGAGUCACGUACGGAACG,≤ 0.5
10,GUUCCGUUCGCGUAAUGGUAACGCGUGUCCCUCCUAAGGAGAAGAUUGCGGGUUCGAGUCCCGUACGGAACG,0.582
11,GUUCCGUUCGCGUAAUGGUAACGCGUGUCCCUCCUAAGGAGAAGACUGCGGCUUCGAGUCCCGUACGGAACG,0.595
12,GUUCCGUUCGCGUAAUGGUAACGCGUUUCCCUCCUAAGGAGAAGACUGCGGGUUCGAGUCCCGUACGGAACG,0.621
13,GUUCCGUUCGCGUAAUGGUAACGCGUUUCCCUCCUAAGGAGUAGACUGCGGGUUGGAGUCCCGUACGGAACG,≤ 0.5
14,GUUCCGUUCGCGUAAUGGUAACGCGUUUCCCUGCUAAGGAGAAGACUGCGGGUUCGAGUCCCGUACGGAACG,≤ 0.5
15,GUUCCGUUCGCGUAAUGGUAACGCGUUUCCCUGCUAGGGAGAAGACUGCGGGUUCGAGUCCCGUAUGGAACG,≤ 0.5
16,GUUCCGUUCGCGUAAUGGUAACGCGUUUCCCUCCUAAGGAGAAGACUGCGGCUUCGAGUCCCGUACGGAACG,≤ 0.5
17,GUUCCGUUCGCGUAAUGGUAACGCGUUUCCCUCCUAAGGAGAAGACUGCGGGAUCGAGUCCCGUACGGAACG,0.548
18,GUUCCGUUCGCGUAAUGGUAACGCGUCUACCUCUUAAGGAGAAGACUGCGGGUUCGAGUCCCGUACGGAACG,≤ 0.5
19,GUUCCGUUCGCGUAAUGGUAACGCGUCUACCGCCUAAGGAGAAGACUGCGGGUUCGAGUCCCGUAUGGAACG,≤ 0.5
20,GUUCCGUUCGCGUAAUGGUAACGCGUCUGCUUCGUAAGGAGGAGACUGCGGGUUCGAGUCCCGUACGGAACG,0.535
21,GUUCCGUUCGCGUAAUGGUAACGCGUCUGCCUCGUAAGGAGAAGACUGCGGGUUCGAGUCCCGUACGGAACG,≤ 0.5
22,GUUCCGUUCGCGUAAUGGUAACGCGUCUUCCUCCUUAGGAGAAGACUGCGGGUUCGAGUCCCGUGCAGAACG,≤ 0.5
23,GUUCCGUUCGCGUAAUGGUAACGCGUCUUACUCCUAAGGAGAAGAGUGCGGGUUCGAGUCCCGUACGGAACG,≤ 0.5
24,GUUCCGUUCGCGUAAUGGUAACGCGUCUCACUCCUAAGGAGAAGAAUCCGGGUUCGAGUCCCGUACGGACCG,≤ 0.5
25,GUUCCGUUCGCGUAAUGGUAACGCGUCUCACUCCCAAGGAGAAGACUGCGGGUUCGAGUCCCGUACGGAACG,≤ 0.5

row,Variant,yeast fitness
1,GUUCCGUUCGCGUAAUGGUAACGCGUCUCGCUCCUUAGGAGAAGAAUGCGGGUUCGAGUCCCGUACGGAACG,0.532
2,GUUCCGUUCGCGUAAUGGUAACGCGUCUCGCUCCUAAGGAGAAGAUUGCGGGUUCGAGUCCCGUACGGAACG,0.564
3,GUUCCGUUCGCGUAAUGGUAACGCGUCUCGCUCCUAACGAGAAGACUGCGGGUUCGACUCCCGUAAGGAACG,0.535
4,GUUCCGUUCGCGUAAUGGUAACGCGUCUCUCUCCUAGGGAGAAGACUGCGGGUUGGAGUCCCGUACGGAACG,≤ 0.5
5,GUUCCGUUCGCGUAAUGGUAACGCGUCUCUCUCCUAAGGAGAAGGCUGCGGGUUCGAGUCCCGUACGGAACG,≤ 0.5
6,GUUCCGUUCGCGUAAUGGUAACGCGUCUCUCUCCUAAGGAGAAGACUGCGGGUUCGAGUCCCGUACGGUACG,≤ 0.5
7,GUUCCGUUCGCGUAAUGGUAACGCGUCUCUGUCCUAAGGAGAAGACUGCGGGUUCGAGUCCCGUACGGAACG,0.632
8,GUUCCGUUCGCGUAAUGGUAACGCGUCUCUCUCCUAAGGAGAAGACUCCGGGUUCGAGUCCCGUACGGAACG,≤ 0.5
9,GUUCCGUUCGCGUAAUGGUAACGCGUCUCUCUCCUAAGGAGAAGACUGCGGGCUCGAGUCCCGUACGGAACG,≤ 0.5
10,GUUCCGUUCGCGUAAUGGUAACGCGUCUCCAUCCUAAGGAGAAGACUGCGGGUUCGAGUCCCGUACGGAACG,0.685
11,GUUCCGUUCGCGUAAUGGUAACGCGUCUCCAUCCUAAGGAGAAGACUGGGGGUUGGAGUCCCGUACGGACCG,≤ 0.5
12,GUUCCGUUCGCGUAAUGGUAACGCGUCUCCGUCCUAAGGCGAAGACUGCGGGUUCGAGUCCCGUACGGAACG,0.597
13,GUUCCGUUCGCGUAAUGGUAACGCGUCUCCGUCCUAAGGAGAAGACUGCGGGUUCGAGUCCCGUACGGGACG,≤ 0.5
14,GUUCCGUUCGCGUAAUGGUAACGCGUCUCCGUCCUAAGGAGAAGACUGCGGGUACGAGUCCCGUACCGUACG,≤ 0.5
15,GUUCCGUUCGCGUAAUGGUAACGCGUCUCCCUACUAAGGAGAAGACUGCGGGUUCGAGUCCCGUACGGACCG,0.826
16,GUUCCGUUCGCGUAAUGGUAACGCGUCUCCCUUCUAAGGGGAAGACUGCGGGUGCGAGUCCGGUACGGAACG,≤ 0.5
17,GUUCCGUUCGCGUAAUGGUAACGCGUCUCCCUCAUAAGGAGAAGAAUGCGGGUUCAAGUCCCGUACGGAACG,≤ 0.5
18,GUUCCGUUCGCGUAAUGGUAACGCGUCUCCCUCGUAAGGAGAAGACUGCGAGUUCGAGUCCCGUACGGAGCG,≤ 0.5
19,GUUCCGUUCGCGUAAUGGUAACGCGUCUCCCUCGUAAGGAGAAGACCGUGGGUUCGAGUCCCGUACGGAACG,≤ 0.5
20,GUUCCGUUCGCGUAAUGGUAACGCGUCUCCCUCUUAAGGAGAUGACUGCGGGUUAGCGUCCCGUACGGAACG,≤ 0.5
21,GUUCCGUUCGCGUAAUGGUAACGCGUCUCCCUCCUAAGGAGAAGAAUGCGGGUUCGAGUCCCGUACGGAACG,0.893
22,GUUCCGUUCGCGUAAUGGUAACGCGUCUCCCUCCUAAGGAGAAGAGUGCGGGUUCGAGUCGCGUCCGGAACG,≤ 0.5
23,GUUCCGUUCGCGUAAUGGUAACGCGUCUCCCUCCUAAGGAGAAGAUUGCGGGUUCGAGUCCCGUUCGGUACG,≤ 0.5
24,GUUCCGUUCGCGUAAUGGUAACGCGUCUCCCUCCUAAGGAGAAGACUGAGGGUUCGAGUCCCGUACGGAACG,0.596
25,GUUCCGUUCGCGUAAUGGUAACGCGUCUCCCUCCUAAGGAGAAGACUGGAGGUUCGAGUGCCGUGCGGAGCG,≤ 0.5

row,Variant,yeast fitness
1,GUUCCGUUCGCGUAAUGGUAACGCGUCUCCCUCCUAAGGAGAAGACUGUGGGUUCGGGUCCCGUACGGAACG,0.615
2,GUUCCGUUCGCGUAAUGGUAACGCGUCUCCCUCCUAAGGAGAAGACUGUGGGUUCGAGUCCCGUUCGGAACG,0.52
3,GUUCCGUUCGCGUAAUGGUAACGCGUCUCCCUCCUAAGGAGAAGACUGCGGGUUAGAGUCCCGUACGGAACG,0.631
4,GUUCCGUUCGCGUAAUGGUAACGCGUCUCCCUCCUAAGGAGAAGACUGCGGGUUAGAGUCCCGUACGGCACG,≤ 0.5
5,GUUCCGUUCGCGUAAUGGUAACGCGUCUCCCUCCUAAGGAGAAGACUGCGGGUUAGAGUCUCGUACGGAACG,≤ 0.5
6,GUUCCGUUCGCGUAAUGGUAACGCGUCUCCCUCCUAAGGAGAAGACUGCGGGUUUGAGUCCCGUACGGAACG,0.635
7,GUUCCGUUCGCGUAAUGGUAACGCGUCUCCCUCCUAAGGAGAAGACUGCGGGUUCGAGUCGCCUACGGAACG,≤ 0.5
8,GUUCCGUUCGCGUAAUGGUAACGCGUCUCCCUCCUAAGGAGAAGACUGCGGGUUCGAGUCUCGUAGGGAACG,≤ 0.5
9,GUUCCGUUCGCGUAAUGGUAACGCGUCUCCCUCCUAAGGAGAAGACUGCGGGUUCGAGUCCUGUACGGAACG,0.814
10,GUUCCGUUCGCGUAAUGGUAACGCGUCUCCCUCCUAAGGAGAAGACUGCGGGUUCGAGUCCCGUAGGGAACG,0.547
11,GUUCCGUUCCCGUAAUGGUAACGCGUCUCCCUCCUAAGGAGAAGACUGCGGGUUCGAGUCCCGUACGGAACG,0.68
12,GUUCCGUUCCCGUAAUGGUAACGCGUCUCCCUCCUCAGCAGAAGACUACGGGUUCGAGUCCCGUACGGAACG,0.512
13,GUUCCGUUCCCGUAAUGGUAACGCGUCUCCCUCCUAAGGAGAAGACUGCGGGUUCGAGUCCCGUACGGGGCG,≤ 0.5
14,GUUCCGUUCCCGUAAUGGUAACGCGUCUGCCUCCUAAGGAGAAGACUGCGGGUUCGAGUCCCGUACGGAACG,≤ 0.5
15,GUUCCGUUCCCGUAAUGGUAACGCGUCUGCCUCCUAAGGAGAAGAAUGCGGGUUCGAGUCCCGUACGGAACG,0.59
16,GUUCCGUUCCCGUAAUGGUAACGCGUCUCCCUCCUAAGGAGAAGACAGCGGGUUCGAGUCCCGUACGGAACG,≤ 0.5
17,GUUCCGUUCGCAUAAUGGUACCGCGACUCCCUCCUAAGCAGAAGACUGCGGGUUCGAGUCCCGUACGGAACG,0.632
18,GUUCCGUUCGCAUAAUGGUAAUGUGUCUCCCUCCUAAGGAGAAGACUGCGGGUUCGAAUCCCGUACGGAACG,≤ 0.5
19,GUUCCGUUCGCAUAAUGGUAACGCGUCUACCUCCUAAAGAGAAGACUGCGGGUUCGAGUCCCGUACGGAACG,≤ 0.5
20,GUUCCGUUCGCAUAAUGGUAACGCGUCUCCCUCCUAAGGAGAAGACUCCGGGUUCGAGUCCAGUACGGAACG,≤ 0.5
21,GUUCCGUUCGCCUGAUGGUCACGCGUCUCCCUCCUAAGGAGAAGACUGCGGGUUCGAGUCCCGUACGGAACG,≤ 0.5
22,GUUCCGUUCGCCUGAUGGUCACGCGUCUCCCUCCUAAGGAGAAGACUGCGGGUUCGAGUCCCGUACCGAACG,≤ 0.5
23,GUUCCGUUCGCGUAAUAGUAACGCGUUUCCCUCCUAAGGAGAAGACUGCGGGUUCGAGUCCCGUACGGAACG,≤ 0.5
24,GUUCCGUUCGCGUAAUAGUAACGCGUUUCCCUCCUAAGGAGAAGACUGCGGGUACGAGUCCCGUACGGAACG,≤ 0.5
25,GUUCCGUUCGCGUAAUAGUAACGCGUCUCCCUCCUAAGGAGAAGACUGCGGGUUCGAGUCCCGUAUGGAACG,≤ 0.5
